Measured values published in ChEMBL document CHEMBL4033657, “N-Aryl-N'-ethyleneaminothioureas effectively inhibit acetylcholinesterase 1 from disease-transmitting mosquitoes” (Eur J Med Chem, 2017).

How the values were obtained:
[1] = system: Aedes aegypti; experiment: Insecticidal activity against five days old adult Aedes aegypti Mombasa assessed as mortality at 2 mM applied topically on upper part of pronotum after 24 hrs (reference value: 2 to 10%); assay type: functional; conditions: topical
[2] = target: T1, Acetylcholinesterase (Anopheles gambiae, UniProt Q869C3); experiment: Inhibition of recombinant full length Anopheles gambiae AChE1 expressed in baculovirus-infected Sf9 insect cells using acetylthiocholine iodide as substrate measured over 60 secs by Ellman's method
[3] = Inhibition of recombinant full length Aedes aegypti AChE1 expressed in baculovirus-infected Sf9 insect cells using acetylthiocholine iodide as substrate measured over 60 secs by Ellman's method
Procedure, shortened: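 Secreted, non-purified recombinant enzyme in growth medium, tested as enzyme source. Ellman assay at 30 °C in 0.1 M phosphate buffer pH 7.4 with 0.2 mM DTNB and 1 mM acetylthiocholine iodide; A412 followed over 60 s. Compound (100 mM DMSO stock) tested at eight concentrations, maximum 1 mM. Activity set relative to eight uninhibited controls per plate; IC50 from three-parameter variable-slope fit; 2-3 independent replicates.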

[4] = target: Acetylcholinesterase (Homo sapiens, UniProt P22303); experiment: Inhibition of recombinant human AChE expressed in HEK293F cells using acetylthiocholine iodide as substrate measured over 60 secs by Ellman's method; set-up: species or system HEK293
[5] = Selectivity ratio of IC50 for recombinant human AChE expressed in HEK293F cells to IC50 for recombinant full length Anopheles gambiae AChE1 expressed in baculovirus-infected Sf9 insect cells
Procedure, shortened: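 Ratio of the hAChE IC50 divided by the higher of the AgAChE1 or AaAChE1 IC50. Each IC50 came from an Ellman assay (1 mM acetylthiocholine, 0.2 mM DTNB, pH 7.4, 30 °C) with eight concentrations up to 1 mM, using 2-3 replicates.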

[6] = target: Acetylcholinesterase (Anopheles gambiae, UniProt Q869C3, G122S); experiment: Inhibition of recombinant full length Anopheles gambiae AChE1 G122S mutant expressed in baculovirus-infected Sf9 insect cells using acetylthiocholine iodide as substrate measured over 60 secs by Ellman's method
[7] = target: T1, Acetylcholinesterase; experiment: Inhibition of AChE1 in Anopheles gambiae head extract using acetylthiocholine iodide as substrate measured over 60 secs by Ellman's method
[8] = target: T1, Acetylcholinesterase; experiment: Inhibition of AChE1 in Anopheles gambiae body extract using acetylthiocholine iodide as substrate measured over 60 secs by Ellman's method
[9] = system: Anopheles gambiae; experiment: Insecticidal activity against five days old adult Anopheles gambiae Kisumu assessed as mortality at 0.01 nmol applied topically on upper part of pronotum after 24 hrs; assay type: functional
[10] = system: Anopheles gambiae; experiment: Insecticidal activity against five days old adult Anopheles gambiae Kisumu assessed as mortality at 0.2 nmol applied topically on upper part of pronotum after 24 hrs; assay type: functional
[11] = system: Anopheles gambiae; experiment: Insecticidal activity against five days old adult Anopheles gambiae Kisumu assessed as mortality at 1 nmol applied topically on upper part of pronotum after 24 hrs; assay type: functional
[12] = system: Aedes aegypti; experiment: Insecticidal activity against 3rd instar larvae of Aedes aegypti Mombasa assessed as mortality at 50 uM administered via de-chlorinated tap water after 24 hrs; assay type: functional
Procedure, shortened: (§1)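 Kenyan strains were reared at 27-28 °C, about 80% humidity, 12/12 h light. Per compound and concentration, 25 third-instar larvae were placed in 100 ml de-chlorinated water containing the compound and kept under insectary conditions. The negative control was plain water; the positive control was propoxur at 25 µM. Mortality was scored at 24 h; 75 treated and 50 control larvae in total.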

[13] = system: Aedes aegypti; experiment: Insecticidal activity against 3rd instar larvae of Aedes aegypti Mombasa assessed as mortality at 300 uM administered via de-chlorinated tap water after 24 hrs; assay type: functional; procedure, shortened: as §1
[14] = system: Aedes aegypti; experiment: Insecticidal activity against 3rd instar larvae of Aedes aegypti Mombasa assessed as mortality at 500 uM administered via de-chlorinated tap water after 24 hrs; assay type: functional; procedure, shortened: as §1
[15] = system: Anopheles gambiae; experiment: Insecticidal activity against 3rd instar larvae of Anopheles gambiae Kisumu assessed as mortality at 50 uM administered via de-chlorinated tap water after 24 hrs; assay type: functional; procedure, shortened: as §1
[16] = system: Anopheles gambiae; experiment: Insecticidal activity against 3rd instar larvae of Anopheles gambiae Kisumu assessed as mortality at 300 uM administered via de-chlorinated tap water after 24 hrs; assay type: functional; procedure, shortened: as §1
[17] = system: Anopheles gambiae; experiment: Insecticidal activity against 3rd instar larvae of Anopheles gambiae Kisumu assessed as mortality at 500 uM administered via de-chlorinated tap water after 24 hrs; assay type: functional; procedure, shortened: as §1
[18] = system: Aedes aegypti; experiment: Insecticidal activity against five days old adult Aedes aegypti Mombasa assessed as mortality at 0.2 nmol applied topically on upper part of pronotum after 24 hrs; assay type: functional
[19] = system: Aedes aegypti; experiment: Insecticidal activity against five days old adult Aedes aegypti Mombasa assessed as mortality at 1 nmol applied topically on upper part of pronotum after 24 hrs; assay type: functional
[20] = system: Anopheles gambiae; experiment: Insecticidal activity against 3rd instar larvae of Anopheles gambiae Kisumu assessed as mortality at 50 uM administered via de-chlorinated tap water after 48 hrs; assay type: functional
[21] = system: Anopheles gambiae; experiment: Insecticidal activity against 3rd instar larvae of Anopheles gambiae Kisumu assessed as mortality at 300 uM administered via de-chlorinated tap water after 48 hrs; assay type: functional
[22] = system: Anopheles gambiae; experiment: Insecticidal activity against 3rd instar larvae of Anopheles gambiae Kisumu assessed as mortality at 500 uM administered via de-chlorinated tap water after 48 hrs; assay type: functional
[23] = system: Anopheles gambiae; experiment: Insecticidal activity against five days old adult Anopheles gambiae Kisumu assessed as mortality at 0.1 mM applied topically on upper part of pronotum after 24 hrs (reference value: 0%); assay type: functional; conditions: topical
[24] = system: Anopheles gambiae; experiment: Insecticidal activity against five days old adult Anopheles gambiae Kisumu assessed as mortality at 2 mM applied topically on upper part of pronotum after 24 hrs (reference value: 3 to 17%); assay type: functional; conditions: topical
[25] = system: Anopheles gambiae; experiment: Insecticidal activity against five days old adult Anopheles gambiae Kisumu assessed as mortality at 10 mM applied topically on upper part of pronotum after 24 hrs (reference value: 8 to 16%); assay type: functional; conditions: topical
[26] = system: Anopheles gambiae; experiment: Insecticidal activity against five days old adult Anopheles gambiae Kisumu assessed as mortality at 10 mM applied topically on upper part of pronotum after 48 hrs (reference value: 14 to 22%); assay type: functional; conditions: topical
[27] = system: Aedes aegypti; experiment: Insecticidal activity against 3rd instar larvae of Aedes aegypti Mombasa assessed as mortality at 50 uM administered via de-chlorinated tap water after 48 hrs (reference value: 0 to 4%); assay type: functional
[28] = system: Aedes aegypti; experiment: Insecticidal activity against 3rd instar larvae of Aedes aegypti Mombasa assessed as mortality at 300 uM administered via de-chlorinated tap water after 48 hrs (reference value: 0%); assay type: functional
[29] = system: Aedes aegypti; experiment: Insecticidal activity against 3rd instar larvae of Aedes aegypti Mombasa assessed as mortality at 500 uM administered via de-chlorinated tap water after 48 hrs (reference value: 0 to 2%); assay type: functional
[30] = system: Aedes aegypti; experiment: Insecticidal activity against five days old adult Aedes aegypti Mombasa assessed as mortality at 10 mM applied topically on upper part of pronotum after 24 hrs (reference value: 3 to 15%); assay type: functional; conditions: topical
[31] = system: Aedes aegypti; experiment: Insecticidal activity against five days old adult Aedes aegypti Mombasa assessed as mortality at 2 mM applied topically on upper part of pronotum after 48 hrs (reference value: 3 to 12%); assay type: functional; conditions: topical
[32] = system: Aedes aegypti; experiment: Insecticidal activity against five days old adult Aedes aegypti Mombasa assessed as mortality at 10 mM applied topically on upper part of pronotum after 48 hrs (reference value: 3 to 15%); assay type: functional; conditions: topical
[33] = system: Anopheles gambiae; experiment: Insecticidal activity against 3rd instar larvae of Anopheles gambiae Kisumu assessed as mortality at 25 uM administered via de-chlorinated tap water after 48 hrs; assay type: functional
[34] = system: Anopheles gambiae; experiment: Insecticidal activity against 3rd instar larvae of Anopheles gambiae Kisumu assessed as mortality at 25 uM administered via de-chlorinated tap water after 24 hrs; assay type: functional; procedure, shortened: as §1
[35] = system: Anopheles gambiae; experiment: Insecticidal activity against five days old adult Anopheles gambiae Kisumu assessed as mortality at 6.25 ng applied topically on upper part of pronotum after 24 hrs; assay type: functional

In the case of COc1ccc(NC(=S)NCCN2CCOCC2)cc1Cl, the mortality at 2000 µM [1] is reported as 5%, the IC50 [2] is reported as 120 nM and the IC50 [3] is reported as 90 nM. The IC50 [4] was 14000 nM, the Ratio IC50 [5] was 117 and the IC50 [6] was 84000 nM. The IC50 [7] was 190 nM, the IC50 [8] was 150 nM and the mortality [9] was 0%. It also gave a mortality [10] of 22%, a mortality [11] of 70% and a mortality at 50 µM [12] of 8%. For the same compound, the mortality at 300 µM [13] was 64%, the mortality at 500 µM [14] was 97% and the mortality at 50 µM [15] was 1%. For the same compound, the mortality at 300 µM [16] was 100%, the mortality at 500 µM [17] was 100% and the mortality [18] was 5%. The mortality [19] was 0%, the mortality at 50 µM [20] was 3% and the mortality at 300 µM [21] was 100%. For the same compound, the mortality at 500 µM [22] was 100%, the mortality at 100 µM [23] was 0% and the mortality at 2000 µM [24] was 22%. The mortality at 10000 µM [25] was 72%, the mortality at 10000 µM [26] was 77% and the mortality at 50 µM [27] was 13%. It also gave a mortality at 300 µM [28] of 80%, a mortality at 500 µM [29] of 100% and a mortality at 10000 µM [30] of 3%. For the same compound, the mortality at 2000 µM [31] was 5% and the mortality at 10000 µM [32] was 10%.
Work on CNC(=O)Oc1ccccc1OC(C)C [PROPOXUR] yielded a mortality at 25 µM [33] of 100%, a mortality at 25 µM [34] of 100% and a mortality [35] of 100%.
